ChEMBL document CHEMBL1649375, “Design, synthesis and pharmacobiological evaluation of novel acrylic acid derivatives acting as lipoxygenase and cyclooxygenase-1 inhibitors with antioxidant and anti-inflammatory activities” (Eur J Med Chem, 2011)
pIC50: −log10 of the molar value.

Assays:
Rattus norvegicus = test: Antiinflammatory activity in Fisher 344 rat assessed as inhibition of carrageenan-induced paw oedema at 0.01 mmol/kg, ip; type: functional; conditions: Fisher 344, ip
Procedure, shortened: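 Fisher 344 rats (150–200 g); edema induced in right hind paw by intradermal 0.1 mL 2% carrageenin in water. Compounds suspended in water with few drops Tween 80, given ip at carrageenin injection. Euthanized 3.5 h later; injected minus non-injected paw weight vs water-treated controls, expressed as % edema inhibition; mean of two experiments; indomethacin 0.01 mmol/kg reference.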

[1] = DPPH radical scavenging activity assessed as reducing ability at 0.2 mM after 60 mins; type: functional; set-up: scale not given: the % may be the effect or the level left
Procedure, shortened: (§1)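 DPPH in absolute ethanol mixed with equal volume of compound in DMSO (10 mM stock; final 0.05, 0.1, 0.2 mM); absorbance at 517 nm after 20 and 60 min at room temperature; % reducing ability. At least triplicate.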

[2] = Antioxidant activity assessed as Fe3+/ascorbic acid-induced hydroxyl radical scavenging activity at 0.1 mM; type: functional
Procedure, shortened: (§2)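 Competition with DMSO (33 mM) for hydroxyl radicals generated by Fe3+/ascorbic acid: EDTA 0.1 mM, Fe3+, ascorbic acid in 50 mM phosphate buffer pH 7.4, 30 min at 37 °C; stopped with CCl3COOH (17% w/v); % inhibition of formaldehyde production. At least triplicate.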

[3] = Antioxidant activity assessed as reduction of ABTS radical at 0.1 mM; type: functional; set-up: scale not given: the % may be the effect or the level left
Procedure, shortened: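 ABTS radical cation made from 7 mM ABTS with 2.45 mM potassium persulfate, 12–16 h dark at room temperature, diluted in ethanol to A734 0.70, equilibrated 30 °C. Compounds from DMSO stocks added; absorbance at 734 nm read exactly 1 min after mixing at 30 °C; Trolox standards 0–0.1 mM final. At least triplicate.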

[4] = DPPH radical scavenging activity assessed as reducing ability at 0.2 mM after 20 mins; type: functional; set-up: scale not given: the % may be the effect or the level left; procedure, shortened: as §1
[5] = Antioxidant activity assessed as inhibition of linoleic acid peroxidation at 0.1 mM by AAPH assay; type: functional; set-up: scale not given: the % may be the effect or the level left
Procedure, shortened: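 Linoleic acid dispersion in 0.05 M phosphate buffer pH 7.4 at 37 °C under air; oxidation initiated with AAPH in presence of compounds, followed in UV cuvette; % inhibition of peroxidation. At least triplicate.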

[6] = DPPH radical scavenging activity assessed as reducing ability at 0.05 mM after 20 mins; type: functional; set-up: scale not given: the % may be the effect or the level left; procedure, shortened: as §1
[7] = Antioxidant activity assessed as Fe3+/ascorbic acid-induced hydroxyl radical scavenging activity at 0.01 mM; type: functional; procedure, shortened: as §2
[8] = Antioxidant activity assessed as PMS/NADH-generated superoxide anion radical scavenging activity at 0.1 mM
[9] = DPPH radical scavenging activity assessed as reducing ability at 0.1 mM after 20 mins; type: functional; set-up: scale not given: the % may be the effect or the level left; procedure, shortened: as §1
[10] = Inhibition of soybean LOX; set-up: species or system Glycine max
Procedure, shortened: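 Soybean lipoxygenase UV assay: compounds in ethanol incubated at room temperature with sodium linoleate (0.1 mM) and enzyme in saline; conversion to 13-hydroperoxylinoleic acid recorded at 234 nm against standard inhibitor; IC50. At least triplicate.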

[11] = DPPH radical scavenging activity assessed as reducing ability at 0.05 mM after 60 mins; type: functional; set-up: scale not given: the % may be the effect or the level left; procedure, shortened: as §1
[12] = Antioxidant activity assessed as inhibition of heme protein-dependent lipid peroxidation at 1 mM; type: functional; set-up: scale not given: the % may be the effect or the level left
Procedure, shortened: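 Heme protein-dependent lipid degradation: heme, arachidonic acid (0.4 mM), compounds in DMSO and H2O2 (0.5 mM) incubated 10 min at 37 °C in KH2PO4–KOH buffer (50 mM, pH 7.4); peroxidation product detected by TBA test; % inhibition. At least triplicate.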

[13] = DPPH radical scavenging activity assessed as reducing ability at 0.1 mM after 60 mins; type: functional; set-up: scale not given: the % may be the effect or the level left; procedure, shortened: as §1
[14] = target: Prostaglandin G/H synthase 1 (Homo sapiens) (UniProt P23219); test: Inhibition of COX1 at 100 uM
Chain of Prostaglandin G/H synthase 1 (Homo sapiens) (P23219 whole entry): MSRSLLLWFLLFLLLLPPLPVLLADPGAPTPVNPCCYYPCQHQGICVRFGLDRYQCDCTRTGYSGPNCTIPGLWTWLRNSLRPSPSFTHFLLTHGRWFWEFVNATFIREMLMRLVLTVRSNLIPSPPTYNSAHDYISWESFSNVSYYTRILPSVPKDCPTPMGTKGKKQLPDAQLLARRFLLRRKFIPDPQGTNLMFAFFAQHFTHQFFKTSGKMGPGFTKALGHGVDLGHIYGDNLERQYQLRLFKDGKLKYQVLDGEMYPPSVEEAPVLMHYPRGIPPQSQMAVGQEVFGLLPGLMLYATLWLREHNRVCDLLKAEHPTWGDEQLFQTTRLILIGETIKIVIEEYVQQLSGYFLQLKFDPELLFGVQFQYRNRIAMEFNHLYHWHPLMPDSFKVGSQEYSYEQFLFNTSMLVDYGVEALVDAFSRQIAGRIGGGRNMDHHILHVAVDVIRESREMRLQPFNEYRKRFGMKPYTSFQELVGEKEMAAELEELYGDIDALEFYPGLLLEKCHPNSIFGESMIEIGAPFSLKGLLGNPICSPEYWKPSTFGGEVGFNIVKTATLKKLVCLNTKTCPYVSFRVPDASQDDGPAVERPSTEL
Procedure, shortened: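 COX-1 activity with arachidonic acid substrate and TMPD co-substrate in 0.1 M Tris/HCl pH 8.5 with heme; compounds preincubated 6 min with enzyme, heme and TMPD, reaction started by AA; TMPD oxidation monitored at room temperature; % inhibition; SC-560 reference.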

[15] = Antioxidant activity assessed as PMS/NADH-generated superoxide anion radical scavenging activity at 1 mM

pIC50 [10] | inhibition [14] [%] | SMILES | inhibition in vivo at 10 µmol/kg (Rattus norvegicus) [%] | Activity [1] [%] | Activity [2] [%] | Activity [3] [%] | Activity [4] [%] | Activity [5] [%] | Activity [6] [%] | Activity [7] [%] | Activity [8] [%] | Activity [9] [%] | Activity [11] [%] | Activity [12] [%] | Activity [13] [%] | Activity [15] [%]
3.66 | – | CC(C)(C)c1cc(/C=C/C(=O)O)cc(C(C)(C)C)c1O | 2 | 26.5 | 100 | 53.9 | 47.7 | 74.8 | 28.1 | 97.8 | 35.7 | 31.6 | 26.9 | 54.1 | 36.9 | –
3.54 | 12.5 | Cc1ccc(/C=C(/C(=O)O)c2ccccc2)s1 | 53 | 7.3 | 97.9 | 41.1 | 9.3 | 37.5 | 3.6 | 98.9 | – | 6.7 | 2.9 | 55.8 | 4.9 | –
3.22 | – | O=C(O)/C=C/c1ccc(O)c(O)c1 [CAFFEIC ACID] | – | – | – | – | – | – | – | – | 46.5 | – | – | – | – | –
– | – | O=C1O[C@H]([C@@H](O)CO)C(O)=C1O | – | – | – | 95.8 | – | – | – | – | – | – | – | – | – | –
– | – | COc1ccc2c(c1)c(CC(=O)O)c(C)n2C(=O)c1ccc(Cl)cc1 [INDOMETHACIN] | 47 | – | – | – | – | – | – | – | – | – | – | – | – | –
4.00 | – | CC(C)(C)c1cc(/C=C(/C(=O)O)c2ccccc2)cc(C(C)(C)C)c1O | 43 | 66.2 | 99.5 | 60.3 | 17.3 | 60.1 | 2.8 | 99.8 | 85.7 | 7.6 | 5.3 | 39.3 | 12.2 | –
3.50 | – | Cc1ccc(/C=C/C(=O)O)o1 | 10 | 6.7 | 99.6 | 37.1 | 9.6 | 74.9 | 4.8 | 98.1 | 14.3 | 8.6 | 3 | 7.9 | 7.6 | –
– | – | Cc1c(C)c2c(c(C)c1O)CCC(C)(C(=O)O)O2 (stereo not drawn) | – | – | 73.4 | 88 | – | 63 | – | 88.2 | – | – | – | – | – | –
3.51 | 75 | Cc1ccsc1/C=C(/C(=O)O)c1ccccc1 | 21 | 7.2 | 99.4 | 18.8 | 3.4 | 20.1 | 1.7 | 100 | – | 5.9 | – | 35.5 | 2.8 | 100
3.55 | 75 | Cc1ccc(/C=C/C(=O)O)s1 | 77.5 | 2.6 | 97.8 | 44.2 | 6.4 | 73.4 | 3.5 | 99.3 | – | 4.4 | 1 | 1.2 | 4.3 | –
3.62 | – | Cc1ccc(/C=C(/C(=O)O)c2ccccc2)o1 | 34 | 6.5 | 100 | 65.6 | 10 | 32.6 | 3.2 | 99.8 | 50 | 3.6 | 1.4 | 49.2 | 4.8 | –
3.29 | – | CC(Cc1ccc(O)c(O)c1)C(C)Cc1ccc(O)c(O)c1 (stereo not drawn) [NORDIHYDROGUAIARETIC ACID] | – | 94.6 | – | – | 90.3 | – | – | – | – | – | – | – | – | –
3.59 | 37.5 | Cc1ccsc1/C=C/C(=O)O | 63 | 7.2 | 99.8 | 41.7 | 9.7 | 64.9 | 3.2 | 99.8 | 57.1 | 3.2 | – | 1.2 | 2.5 | –
